Experimental findings from ChEMBL document CHEMBL5625166, “Disulfide-incorporated lipid prodrugs of cidofovir: Synthesis, antiviral activity, and release mechanism” (Eur J Med Chem, 2023) are described below.

Data set [1] relates to Vaccinia virus. As to the kind of experiment: Antiviral activity against VACV infected in A549 cells assessed as reduction in cytopathic effect incubated for 96 hrs by neutral red based spectrophotometric analysis. The following applies: Orthopoxvirus vaccinia, A549, 96 h. It is filed as functional, organism-based.
The nature of data set [2]: Therapeutic index, ratio of CC50 for African green monkey Vero cells to IC50 for VAVC infected in african green monkey Vero cells. It is filed as toxicity. The conditions noted are these: read-out: Ratio CC50/IC50.
The nature of data set [3]: Cytotoxicity against African green monkey Vero cells incubated for 72 hrs by neutral red based spectrophotometric analysis. It is filed as toxicity, cell-based. The following applies: chlorocebus sabaeus. In short, it runs like this:
(§1)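 Cells seeded at 3 × 10^4 cells/well and grown 24 h at 37 °C, 5% CO2. Two-fold compound dilutions starting at 200.0 μM applied for 72 h. Neutral red (40 μg/mL) added for 4 h, cells washed and destained in ethanol/acetic acid. OD read at 540 nm against cell-free blanks. CC50 from triplicates.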

Data set [4] is described as follows: Therapeutic index, ratio of CC50 for human A549 cells to IC50 for VAVC infected in human A549 cells. It is filed as toxicity, cell-based. The conditions noted are these: read-out: Ratio CC50/IC50.
For a further data set, the system named is A549. As to the kind of experiment: Cytotoxicity against human A549 cells incubated for 72 hrs by neutral red based spectrophotometric analysis. It is filed as toxicity, cell-based. The following applies: a549, 72 h. Put shortly: as §1
Data set [5] deals with Vaccinia virus. Description: Antiviral activity against VACV infected in Vero cells assessed as reduction in cytopathic effect incubated for 96 hrs by neutral red based spectrophotometric analysis. It is filed as functional, organism-based. The following applies: Orthopoxvirus vaccinia. (In general: Damage to the host cells serves as the signal in cytopathic effect assays.)

The subject of the next data set is Human adenovirus 5. As to the kind of experiment: Antiviral activity against AdV5 infected in A549 cells assessed as reduction in cytopathic effect incubated for 72 hrs by neutral red based spectrophotometric analysis. It is filed as functional, organism-based. The conditions noted are these: Human mastadenovirus C, A549, 72 h.
Data set [6] can be described thus: Therapeutic index, ratio of CC50 for human A549 cells to IC50 for AdV5 infected in human A549 cells. It is filed as toxicity, cell-based. The conditions noted are these: read-out: Ratio CC50/IC50.

Bounds are passed on as bounds.

By IC50 is commonly meant the concentration that inhibits the measured activity by half. For orientation: CC50 means the concentration at which the toxic effect on the cells reaches its halfway point. In the case of `CCCCCCCCCCSSCCOP(=O)(O)CO[C@H](CO)Cn1ccc(N)nc1=O`, the 50% inhibitory concentration (IC50) with Vaccinia virus [1] was 6.27 µM; in the data set on Vaccinia virus [5], 2.49 µM; with Human adenovirus 5, 12.5 µM. The selectivity ratio in data set [2] was 32.7; in data set [4], 10.4; in data set [6] it was 5.2. For the same molecule, the values for the cytotoxic concentration (CC50) (in data set [3]; in the data set on A549) were 81.3 µM and 65.2 µM, respectively.
For the molecule `CCCCCCCCCCCCSSCCOP(=O)(O)CO[C@H](CO)Cn1ccc(N)nc1=O`, the IC50 worked out at 0.217 µM in the data set on Vaccinia virus [1], 0.365 µM in the data set with Vaccinia virus [5] and 0.795 µM in the data set on Human adenovirus 5. Also, the selectivity ratio in data set [2] was determined as 39.2; in data set [4], 216; in data set [6], 59.1. Also, the CC50 was 14.3 µM in data set [3] and 47 µM in the data set on A549.
Turning to `CCCCCCCCCCCCCCCCSSCCCOP(=O)(O)CO[C@H](CO)Cn1ccc(N)nc1=O`, the half-maximal inhibitory concentration (IC50) was found to be 0.401 µM with Vaccinia virus [1], 0.274 µM in the data set with Vaccinia virus [5] and 0.3 µM with Human adenovirus 5. The results for the selectivity ratio in data set [2], in data set [4] and in data set [6] were 46.3, 116 and 156, respectively. In addition, the CC50 came to 12.7 µM in data set [3] and 46.7 µM with A549.
As to `CCCCCCCCCCCCSSCCCCOP(=O)(O)CO[C@H](CO)Cn1ccc(N)nc1=O`, the results for the IC50 in the data set with Vaccinia virus [1], in the data set with Vaccinia virus [5] and with Human adenovirus 5 were 1.05 µM, 0.861 µM and 0.255 µM, respectively. In addition, the selectivity ratio came out at 40.6 in data set [2], 76.8 in data set [4] and 317 in data set [6]. The CC50 in data set [3] came out at 35 µM; in the data set with A549, 80.6 µM.
On to `CCCCCCCCCCCCCCCCCCSSCCCOP(=O)(O)CO[C@H](CO)Cn1ccc(N)nc1=O`, for which the IC50 with Vaccinia virus [1] is 0.724 µM; with Vaccinia virus [5], 0.436 µM; with Human adenovirus 5 it was 1.86 µM. For the same molecule, the selectivity ratio in data set [2] was determined as 22.7; in data set [4], 44.6; in data set [6] it was 17.3. The CC50 in data set [3] came out at 9.87 µM; with A549, 32.3 µM.
`CCCCCCCCCCSSCCCCCCOP(=O)(O)CO[C@H](CO)Cn1ccc(N)nc1=O`: the IC50 in the data set with Vaccinia virus [1] was 4.29 µM; in the data set with Vaccinia virus [5] it was 6.27 µM; in the data set on Human adenovirus 5 it was 2.31 µM. Further, the selectivity ratio is 18.4 in data set [2], 45.2 in data set [4] and 83.9 in data set [6]. In addition, the 50% cytotoxic concentration (CC50) in data set [3] turned out to be 115 µM; with A549, 194 µM.
With `CCCCCCCCCCSSCCCCOP(=O)(O)CO[C@H](CO)Cn1ccc(N)nc1=O`, the half-maximal inhibitory concentration (IC50) with Vaccinia virus [1] was 45.7 µM; in the data set on Vaccinia virus [5] it was 40.6 µM. The selectivity ratio in data set [2] was 2.36; in data set [4], 3.55. For the same molecule, the CC50 in data set [3] was 95.8 µM; in the data set with A549 it was 162 µM.
`CCCCCCCCCCCCSSCCCOP(=O)(O)CO[C@H](CO)Cn1ccc(N)nc1=O`: the results for the IC50 in the data set on Vaccinia virus [1], in the data set on Vaccinia virus [5] and with Human adenovirus 5 were 2.02 µM, 6.54 µM and 1.26 µM, respectively. Further, the selectivity ratio in data set [2] was determined as 5.09; in data set [4], 23.5; in data set [6] it was 37.7. For the same molecule, the 50% cytotoxic concentration (CC50) in data set [3] turned out to be 33.3 µM; in the data set with A549, 47.6 µM.
Take `CCCCCCCCSSCCCCCCOP(=O)(O)CO[C@H](CO)Cn1ccc(N)nc1=O`: the IC50 is more than 50 µM in the data set on Vaccinia virus [1] and 49.3 µM in the data set with Vaccinia virus [5]. Besides, the selectivity ratio in data set [2] is more than 4.05; in data set [4], more than 4. For the same molecule, the CC50 (in data set [3]; in the data set on A549) was more than 200 µM in each case.
`CCCCCCCCCCSSCCCOP(=O)(O)CO[C@H](CO)Cn1ccc(N)nc1=O`: the IC50 was 22 µM in the data set with Vaccinia virus [1] and 31.5 µM in the data set on Vaccinia virus [5]. The selectivity ratio worked out at 5.77 in data set [2] and 5.91 in data set [4]. Moreover, the values for the CC50 (in data set [3]; in the data set on A549) were 182 µM and 130 µM, respectively.
